Assay results as given in PubChem BioAssay.
The source made the active and inactive calls.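 Rule for the calls, unless noted: active = NADPH fluorescence slope more negative than the mean of all samples by about 3 SD, 99.7% confidence; inactive = the rest.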

Experiments:
[1] = inhibitors of TNFa-induced NFkB p65 translocation, primary screen, imaging, HUVEC, MLSMR starter and 10KST1 sets (AID 438;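 active = inhibition above 20% together with a positive visual image hit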;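 note: compound added about 3h40 before a 20 min TNFalpha stimulation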;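 for inhibition: signal is the nuclear over cytoplasmic p65 intensity ratio per well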); settings: HUVEC TNFa-induced p65 nuclear translocation; cell count: measured here: nuclei count (cytotoxicity indicator), at 2.08 µM; inhibition: at 2 µM, stronger effect = higher value, 0% TNFa-plus-vehicle, 100% no-TNFa wells
[2] = reduction of polyQ htt aggregates in cells – imaging, exon1htt(103Q)mCFP cells, high-content imaging, primary screen (AID 483;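 active = visual image review flags a hit and inhibition of aggregation exceeds 20%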;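 note: compound exposure lasted 3 days before fixation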;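 for nuclei count: percent of the per-plate median nuclei count of sample wells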); settings: exon1htt(103Q)mCFP cell line, aggregate imaging, at 2 µM; inhibition of aggregation: stronger effect = higher value; nuclei count: measured here: cell count, toxicity
[3] = endothelial E-selectin expression blockers – imaging, HUVEC, immunofluorescence, MLSMR starter and 10KST1 sets, primary screen (AID 487;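 active = visually confirmed hit in the image check and inhibition above 20%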;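 for inhibition: signal is fraction of cell area covered by stained E-selectin grains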;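 for nuclei count: 100% = median nuclei count of all wells on the same plate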); settings: HUVEC TNFalpha-induced E-selectin immunofluorescence imaging, at 2 µM; inhibition: stronger effect = higher value; nuclei count: measured here: cell number, toxicity
[4] = target: Voltage-gated potassium channel subunit beta-2 (Rattus norvegicus) (UniProt P62483); assay: inhibitors of rat Kvbeta2 reductase activity – biochemical, NADPH fluorescence, primary screen (AID 622;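 active = fluorescence slope higher than the sample average by over 3 SD, cut at about -0.22 in these data, passing the limit was not always enough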;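 note: slope of raw intensity against log time taken from 70 to 1610 s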); settings: recombinant KvBeta, 4-cyanobenzaldehyde reduction, at 10 µM, stronger effect = higher value
[5] = target: Voltage-gated potassium channel subunit beta-2 (Rattus norvegicus) (UniProt P62483); assay: enhancers of rat Kvbeta2 NADPH turnover – biochemical, NADPH fluorescence, primary screen (AID 623); settings: Recombinant KvBeta, NADPH fluorescence decrease slope, 10 min; at 10 µM; stronger effect = lower value;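 note: fluorescence intensity change per second fitted from 20 to 320 s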
[6] = target: Muscarinic acetylcholine receptor M4 (Homo sapiens) (UniProt P08173); assay: M4-linked GIRK flux change, two-sided – cell-based, HEK293 M4/GIRK, thallium flux, BTC-AM, M4 allosteric agonist project, primary screen (AID 625;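 active = fluorescence slope after compound addition differing from the mean of all tested samples at 99.7% confidence, mostly higher but some lower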;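 note: thallium influx through GIRK channels coupled to M4 in HEK293 cells with BTC-AM dye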); settings: at 10 µM, actives lie on both sides
Outline: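 assay system = HEK293 cells with M4 receptor and GIRK channels | medium = pH 7.3 thallium assay buffer | doses = 10 µM final, single point | timing = cells overnight at 37 °C, BTC-AM loading 1 h, reads 2 min total | signal = BTC-AM fluorescence, 1 Hz kinetic reads | read-out = post-addition slope, 15–24 s, of baseline-normalized fluorescence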

[7] = blockers of RIG-like receptor reporter activation – cell-based, Sendai virus stimulus, luciferase, 10K MLSCN set, TLR/RLR signaling modifier project, primary screen (AID 602276;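 active = inhibition at or above 50% at 10 µM; inactive = inhibition below 50%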;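 note: firefly luciferase from ISG56 promoter only with Renilla not read in this screen; 0% = Sendai virus plus DMSO and 100% = medium plus DMSO without virus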); settings: HEK293 RL24 IRF3 luciferase reporter, at 10 µM, stronger effect = higher value
[8] = TLR3 IRF3 reporter activation blockers – cell-based, poly I:C stimulus, luciferase, 10K MLSCN set, primary screen (AID 602277;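 active = inhibition of the reporter signal at or above 50%; inactive = inhibition below 50%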); settings: HEK293-TLR3 RL24 IRF3 luciferase reporter, at 10 µM, stronger effect = higher value

Chain of Voltage-gated potassium channel subunit beta-2 (Rattus norvegicus) (P62483 whole entry, looked up): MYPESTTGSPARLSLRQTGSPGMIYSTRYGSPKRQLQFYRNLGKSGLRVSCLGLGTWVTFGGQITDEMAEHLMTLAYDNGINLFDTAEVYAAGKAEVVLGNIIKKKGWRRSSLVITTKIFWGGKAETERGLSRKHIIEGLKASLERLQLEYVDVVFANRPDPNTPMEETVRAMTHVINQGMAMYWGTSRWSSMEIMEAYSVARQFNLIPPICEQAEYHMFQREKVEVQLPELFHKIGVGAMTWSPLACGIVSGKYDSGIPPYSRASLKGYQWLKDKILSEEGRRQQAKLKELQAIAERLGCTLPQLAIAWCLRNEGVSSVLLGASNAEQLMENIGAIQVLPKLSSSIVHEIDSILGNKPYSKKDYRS
Chain of Muscarinic acetylcholine receptor M4 (Homo sapiens) (P08173 whole entry, looked up): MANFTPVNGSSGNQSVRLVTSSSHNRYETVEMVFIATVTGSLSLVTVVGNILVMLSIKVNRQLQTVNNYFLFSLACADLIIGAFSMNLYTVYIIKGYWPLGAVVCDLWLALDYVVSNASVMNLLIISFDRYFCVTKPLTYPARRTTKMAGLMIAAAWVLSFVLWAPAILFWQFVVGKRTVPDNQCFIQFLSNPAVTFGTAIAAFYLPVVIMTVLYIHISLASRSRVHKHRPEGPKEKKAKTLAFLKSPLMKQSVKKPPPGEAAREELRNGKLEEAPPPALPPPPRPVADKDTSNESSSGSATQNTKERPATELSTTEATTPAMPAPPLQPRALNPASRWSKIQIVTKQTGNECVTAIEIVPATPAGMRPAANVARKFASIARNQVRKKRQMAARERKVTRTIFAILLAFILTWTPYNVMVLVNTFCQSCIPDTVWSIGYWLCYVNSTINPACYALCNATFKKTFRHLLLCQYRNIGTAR

Row | SMILES | cell count [1] | inhibition [1] | inhibition of aggregation [2] | nuclei count [2] [%] | inhibition [3] | nuclei count [3] [%] | fluorescence slope [4] | NADPH fluorescence slope [5] | fluorescence slope [6] | inhibition [7] | inhibition [8]
1 | Cc1ccc(C(=O)CSc2nnc(-c3cccnc3)n2N)cc1 | 614 | -20.3% (inactive) | -15.4% (inactive) | 89.2 | 5.4% (inactive) | 95.7 | -0.534 (inactive) | -5.6e-05 (inactive) | 0.00446 (inactive) | -0.185% (inactive) | 51.1% (active)
2 | CCOC(=O)C1CCN(C(=O)c2c(-c3c(Cl)cccc3Cl)noc2C)CC1 | 376 | 1.6% (inactive) | 20.9% (inactive) | 94.8 | -89.8% (inactive) | 110 | -0.557 (inactive) | -4.4e-05 (inactive) | 0.00598 (inactive) | 4.89% (inactive) | 12.6% (inactive)
3 | CC1CCc2nc(NC(=O)CN3CCN(Cc4ccc5c(c4)OCO5)CC3)sc2C1 (centres undefined) | 641 | -9.3% (inactive) | 2% (inactive) | 100 | -24.4% (inactive) | 97.3 | -0.544 (inactive) | -6.2e-05 (inactive) | 0.00492 (inactive) | 11.9% (inactive) | 10.6% (inactive)
4 | CCOC(=O)C1=C(C)NC(SC(C)=O)=NC1c1ccc(OC(C)=O)c(OC)c1 (centres undefined) | 550 | 0% (inactive) | 50% (active) | 64.7 | -10.1% (inactive) | 101 | -0.507 (inactive) | -0.000113 (inactive) | 0.0052 (inactive) | 1.93% (inactive) | 1.43% (inactive)
5 | Cc1ccc(S(=O)(=O)NCC2CCC(C(=O)NCCCN3CCOCC3)CC2)cc1 (centres undefined) | 305 | 1.9% (inactive) | 26.8% (inactive) | 80.7 | -24.4% (inactive) | 112 | -0.564 (inactive) | -0.000104 (inactive) | 0.00513 (inactive) | 13% (inactive) | 22.2% (inactive)
6 | O=c1c2nnn(Cc3ccccc3)c2ncn1-c1ccccc1 | 522 | -8.6% (inactive) | 16.2% (inactive) | 86.9 | 9% (inactive) | 99 | -0.411 (inactive) | -8.2e-05 (inactive) | 0.00572 (inactive) | 14.3% (inactive) | 25.9% (inactive)
7 | COC(=O)c1cc(NS(=O)(=O)c2ccc3c(c2)CCC(=O)N3)cc(C(=O)OC)c1 | 384 | -2.9% (inactive) | -24.1% (inactive) | 108 | -255% (inactive) | 115 | -0.464 (inactive) | 2.6e-05 (inactive) | 0.00663 (inactive) | -11.6% (inactive) | 79.6% (active)
8 | CCc1nnc(NC(=O)CSc2nnc(Cc3ccccc3)n2-c2ccc(OC)cc2)s1 | 680 | -13.4% (inactive) | 0.3% (inactive) | 102 | 52.3% (inactive) | 105 | -0.45 (inactive) | -5.9e-05 (inactive) | 0.00454 (inactive) | 10.9% (inactive) | 12% (inactive)
9 | COc1ccc(CNc2nc(SCC(=O)NCc3ccco3)nc3ccccc23)cc1 | 705 | 0.9% (inactive) | -24.8% (inactive) | 104 | -50.5% (inactive) | 99.3 | -0.484 (inactive) | 9.7e-05 (inactive) | 0.00602 (inactive) | -0.825% (inactive) | 2.94% (inactive)
10 | Cc1ccc(NS(=O)(=O)c2cn(C)cn2)cc1 | 491 | -0.5% (inactive) | 7.8% (inactive) | 89.1 | 3.6% (inactive) | 107 | -0.44 (inactive) | -0.000336 (inactive) | 0.00531 (inactive) | 15.2% (inactive) | 17.6% (inactive)
11 | CCC(=O)N1CCc2cc(S(=O)(=O)CCC(=O)Nc3nc(C)cs3)ccc21 | 606 | 5.7% (inactive) | 9.7% (inactive) | 95.8 | -144% (inactive) | 158 | -0.439 (inactive) | 7.6e-05 (inactive) | 0.00524 (inactive) | 19.2% (inactive) | 21.5% (inactive)
12 | CCOCCn1cnc2sc(C(=O)NCC(=O)OCC)c(C)c2c1=O | 425 | 7.9% (inactive) | -1.3% (inactive) | 107 | -256% (inactive) | 165 | -0.55 (inactive) | -2.6e-05 (inactive) | 0.00587 (inactive) | -2.53% (inactive) | -16% (inactive)
13 | CN(Cc1cccs1)c1ncnc2sccc12 | 549 | -11.6% (inactive) | -28.3% (inactive) | 101 | -38.6% (inactive) | 147 | -0.456 (inactive) | 2.8e-05 (inactive) | 0.00479 (inactive) | 7.29% (inactive) | -37.9% (inactive)
14 | CCCCc1ccc(NC(=O)N[C@H](C(=O)O)C(C)CC)cc1 (some centres undefined) | 610 | -13.3% (inactive) | -22.8% (inactive) | 109 | -22.1% (inactive) | 118 | -0.446 (inactive) | -3.7e-05 (inactive) | 0.00522 (inactive) | 4.79% (inactive) | 14.4% (inactive)
15 | COc1ccc2c(C(=O)CN(C)C3CCCCC3)c[nH]c2c1 | 533 | -0.9% (inactive) | -4.4% (inactive) | 82.5 | -20.8% (inactive) | 96.7 | -0.561 (inactive) | -2.1e-05 (inactive) | 0.0054 (inactive) | 20.8% (inactive) | 39.7% (inactive)
16 | COc1cccc(OCCOCCN(C)CCO)c1 | 313 | 1.5% (inactive) | 19.1% (inactive) | 85.9 | 41.3% (inactive) | 88.1 | -0.532 (inactive) | -2.5e-05 (inactive) | 0.00575 (inactive) | -3.56% (inactive) | 14.6% (inactive)
17 | COC(=O)c1onc(C(=O)c2ccccc2)c1C(=O)OC | 405 | 2.7% (inactive) | -4.5% (inactive) | 103 | -67.9% (inactive) | 114 | -0.568 (inactive) | -4.3e-05 (inactive) | 0.00647 (inactive) | 16.3% (inactive) | 12.9% (inactive)
18 | CC(=O)c1ccc(NC(=O)c2noc3c2CCCCC3)cc1 | 214 | 2.3% (inactive) | -0.6% (inactive) | 108 | -10.4% (inactive) | 118 | -0.512 (inactive) | -6e-05 (inactive) | 0.00493 (inactive) | -32.5% (inactive) | -114% (inactive)
19 | COc1cc(-c2noc(-c3cccc(Cl)c3)n2)cc(OC)c1OC | 778 | -0.6% (inactive) | -21% (inactive) | 103 | -33.7% (inactive) | 113 | -0.568 (inactive) | 2.5e-05 (inactive) | 0.00623 (inactive) | 6.15% (inactive) | -21.6% (inactive)
